According to ChEMBL document CHEMBL1142719 (J Med Chem, 2005):

Key:
[1] = target: T1, Adenosine receptor A3 (Homo sapiens) (UniProt P0DMS8); test: Relative activation of human Adenosine A3 receptor expressed in CHO cells at 10 uM treatment compared to 10 uM Cl-IB-MECA; type: functional, cell-based
T1 sequence (whole entry): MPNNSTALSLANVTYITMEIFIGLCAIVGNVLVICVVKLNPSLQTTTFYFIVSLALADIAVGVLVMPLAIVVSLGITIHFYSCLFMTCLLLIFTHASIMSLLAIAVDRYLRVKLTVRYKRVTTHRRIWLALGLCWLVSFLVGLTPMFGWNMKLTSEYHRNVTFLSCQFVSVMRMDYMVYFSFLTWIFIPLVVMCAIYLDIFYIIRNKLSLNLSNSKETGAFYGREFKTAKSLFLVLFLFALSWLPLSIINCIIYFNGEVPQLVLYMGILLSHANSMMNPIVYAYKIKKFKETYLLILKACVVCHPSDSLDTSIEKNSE

Adenosine receptor A3 [2] = target: T2, Adenosine receptor A3 (Homo sapiens, UniProt P0DMS8); test: Inhibition of [125I]-AB-MECA binding to human Adenosine A3 receptor expressed in CHO cells; type: cell-based
T2 sequence (P0DMS8 whole entry): T1 sequence (whole entry)

Adenosine receptor A1 = target: T3, Adenosine receptor A1 (Homo sapiens, UniProt P30542); test: Inhibition of [3H]R-PIA binding to human Adenosine A1 receptor expressed in CHO cells; type: cell-based
T3 sequence (P30542 whole entry): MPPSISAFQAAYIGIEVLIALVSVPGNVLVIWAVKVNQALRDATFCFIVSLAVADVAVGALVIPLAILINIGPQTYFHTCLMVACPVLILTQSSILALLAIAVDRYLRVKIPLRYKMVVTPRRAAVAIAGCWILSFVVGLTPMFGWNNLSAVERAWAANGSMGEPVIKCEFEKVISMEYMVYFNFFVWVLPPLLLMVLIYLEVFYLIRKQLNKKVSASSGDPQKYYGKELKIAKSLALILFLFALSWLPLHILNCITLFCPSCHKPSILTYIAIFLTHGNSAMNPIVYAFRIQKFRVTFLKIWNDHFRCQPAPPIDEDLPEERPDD

Adenosine receptor A2a [3] = target: T4, Adenosine receptor A2a (Homo sapiens, UniProt P29274); test: Inhibition of [3H]-CGS- 21680 binding to human Adenosine A2A receptor expressed in CHO cells; type: cell-based
[4] = target: T5, Adenosine receptor A2b (Homo sapiens) (UniProt P29275); test: Relative activation of human Adenosine A2B receptor at 10 uM treatment compared to 10 uM Cl-IB-MECA; type: functional
T5 sequence (whole entry): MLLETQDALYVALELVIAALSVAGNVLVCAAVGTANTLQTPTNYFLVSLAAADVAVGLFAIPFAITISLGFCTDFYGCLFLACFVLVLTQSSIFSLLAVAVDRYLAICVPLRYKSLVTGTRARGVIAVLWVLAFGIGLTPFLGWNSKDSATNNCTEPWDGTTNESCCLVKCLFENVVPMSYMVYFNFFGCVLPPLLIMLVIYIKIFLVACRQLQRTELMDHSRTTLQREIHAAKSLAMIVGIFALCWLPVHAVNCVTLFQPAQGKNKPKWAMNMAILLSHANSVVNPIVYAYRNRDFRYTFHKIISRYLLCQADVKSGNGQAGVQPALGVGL

Adenosine receptor A2a [5] = target: T4, Adenosine receptor A2a; test: Displacement of [3H]-CGS- 21680 from human Adenosine A2A receptor expressed in CHO cells at 10 uM; type: cell-based
Summary of the method: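 Human A2A receptor stably expressed in adherent CHO cells. Competition binding used [3H]CGS 21680 as the radioligand.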

Adenosine receptor A3 [6] = target: T6, Adenosine receptor A3 (Rattus norvegicus, UniProt P28647); test: Inhibition of [125I]AB-MECA binding to rat Adenosine A3 receptor expressed in CHO cells; type: cell-based
T6 sequence (P28647 whole entry): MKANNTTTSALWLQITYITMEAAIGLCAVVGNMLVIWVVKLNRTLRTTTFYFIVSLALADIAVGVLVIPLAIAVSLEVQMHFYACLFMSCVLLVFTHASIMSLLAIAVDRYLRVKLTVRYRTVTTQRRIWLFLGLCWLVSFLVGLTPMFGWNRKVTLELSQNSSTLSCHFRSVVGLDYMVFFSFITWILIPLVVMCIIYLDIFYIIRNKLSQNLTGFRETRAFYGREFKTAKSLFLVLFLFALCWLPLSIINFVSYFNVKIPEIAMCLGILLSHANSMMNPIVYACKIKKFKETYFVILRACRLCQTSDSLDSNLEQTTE

T4 sequence (P29274 whole entry): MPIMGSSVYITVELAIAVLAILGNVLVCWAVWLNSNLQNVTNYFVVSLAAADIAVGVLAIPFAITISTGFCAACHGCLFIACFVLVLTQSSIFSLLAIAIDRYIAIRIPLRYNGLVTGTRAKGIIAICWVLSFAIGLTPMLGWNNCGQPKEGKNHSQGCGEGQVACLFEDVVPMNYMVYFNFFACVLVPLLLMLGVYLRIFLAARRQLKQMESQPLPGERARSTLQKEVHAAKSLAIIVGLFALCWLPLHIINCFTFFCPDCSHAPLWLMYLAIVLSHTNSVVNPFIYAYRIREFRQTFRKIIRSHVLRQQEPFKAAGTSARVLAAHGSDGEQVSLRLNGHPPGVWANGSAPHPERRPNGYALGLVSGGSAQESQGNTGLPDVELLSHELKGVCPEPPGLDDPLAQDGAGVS

Row | Structure (SMILES) | Activation [1] [%] | Ki (Adenosine receptor A2a [3]) [nM] | Activation [4] [%] | Displacement (Adenosine receptor A2a [5]) [%] | Ki (Adenosine receptor A3 [6]) [nM] | Ki (Adenosine receptor A3 [2]) [nM] | Ki (Adenosine receptor A1) [nM] | Inhibition (Adenosine receptor A1; cho) [%]
1 | OC[C@@]12C[C@@H]1[C@@H](n1cnc3c(NCc4cccc(I)c4)nc(Cl)nc31)[C@H](O)[C@@H]2O | 3 | 1600 | – | – | – | 1.9 | 65 | –
2 | CNC(=O)[C@]12C[C@@H]1[C@@H](n1cnc3c(NCc4cccc(F)c4)nc(Cl)nc31)[C@H](O)[C@@H]2O | – | 5100 | 28 | – | – | – | – | –
3 | CNC(=O)[C@]12C[C@@H]1[C@@H](n1cnc3c(NC)nc(N)nc31)[C@H](O)[C@@H]2O | – | – | – | 17 | – | – | – | –
4 | CNC(=O)[C@]12C[C@@H]1[C@@H](n1cnc3c(NCc4ccc(N)cc4)nc(Cl)nc31)[C@H](O)[C@@H]2O | – | – | 22 | 28 | – | – | – | –
5 | CNC(=O)[C@]12C[C@@H]1[C@@H](n1cnc3c(NC4CC4c4ccccc4)nc(Cl)nc31)[C@H](O)[C@@H]2O (stereo not given in full) | – | 4800 | 48 | – | – | – | – | –
6 | CNC(=O)[C@]12C[C@@H]1[C@@H](n1cnc3c(NCc4cccc(Cl)c4)nc(I)nc31)[C@H](O)[C@@H]2O | – | – | – | 43 | – | – | – | –
7 | CNC(=O)[C@]12C[C@@H]1[C@@H](n1cnc3c(NCc4cc(Cl)ccc4Cl)nc(Cl)nc31)[C@H](O)[C@@H]2O | – | 1300 | 32 | – | – | – | – | –
8 | CNC(=O)[C@]12C[C@@H]1[C@@H](n1cnc3c(NCC(c4ccccc4)c4ccccc4)nc(Cl)nc31)[C@H](O)[C@@H]2O | 107 | 1600 | 46 | – | 10 | 0.69 | 1300 | –
9 | CNC(=O)[C@]12C[C@@H]1[C@@H](n1cnc3c(NCc4ccc(N)c(I)c4)nc(Cl)nc31)[C@H](O)[C@@H]2O | – | 1100 | – | – | – | – | – | –
10 | CNC(=O)[C@]12C[C@@H]1[C@@H](n1cnc3c(NCc4cccc(Br)c4)nc(Cl)nc31)[C@H](O)[C@@H]2O | 100 | 1300 | 38 | – | 0.76 | 0.38 | 270 | –
11 | CNC(=O)[C@@]12C[C@@H]1[C@@H](n1cnc3c(NCc4cc(Cl)ccc4OC)nc(Cl)nc31)[C@H](O)[C@@H]2O | – | 1200 | 37 | – | – | – | – | –
12 | CNC(=O)[C@]12C[C@@H]1[C@@H](n1cnc3c(NCc4ccccc4C)nc(Cl)nc31)[C@H](O)[C@@H]2O | – | 3800 | 24 | – | – | – | – | –
13 | CNC(=O)[C@]12C[C@@H]1[C@@H](n1cnc3c(NCc4cc(I)ccc4OC)nc(Cl)nc31)[C@H](O)[C@@H]2O | – | 430 | 46 | – | – | – | – | –
14 | CNC(=O)[C@@]12C[C@@H]1[C@@H](n1cnc3c(NCc4cccc(I)c4)nc(Cl)nc31)[C@H](O)[C@@H]2O | 100 | – | – | – | – | – | – | –
15 | CNC(=O)[C@]12C[C@@H]1[C@@H](n1cnc3c(NCc4cc(C#CCO)ccc4Cl)nc(Cl)nc31)[C@H](O)[C@@H]2O | 108 | – | 6 | 12 | – | 217 | – | 14
16 | CNC(=O)[C@@]12C[C@@H]1[C@@H](n1cnc3c(NCc4cccc(Cl)c4)nc(Cl)nc31)[C@H](O)[C@@H]2O | – | 2300 | 38 | – | 1 | – | 260 | –
17 | CNC(=O)[C@]12C[C@@H]1[C@@H](n1cnc3c(NCc4cccc(Cl)c4)nc(SC)nc31)[C@H](O)[C@@H]2O | 100 | – | – | 52 | – | 1.5 | 610 | –
18 | CNC(=O)C12C[C@@H]1[C@@H](n1cnc3c(NCc4cccnc4)nc(Cl)nc31)[C@H](O)[C@@H]2O (single isomer, unassigned) | – | – | 4 | 33 | – | – | – | –
19 | CNC(=O)[C@]12C[C@@H]1[C@@H](n1cnc3c(NCc4cc(I)ccc4Cl)nc(Cl)nc31)[C@H](O)[C@@H]2O | – | 480 | 58 | – | – | – | – | –
20 | CNC(=O)[C@]12C[C@@H]1[C@@H](n1cnc3c(NCc4cccc(C)c4)nc(Cl)nc31)[C@H](O)[C@@H]2O | – | 3700 | 46 | – | – | – | – | –
21 | CNC(=O)[C@@]12C[C@@H]1[C@@H](n1cnc3c(NC)nc(Cl)nc31)[C@H](O)[C@@H]2O | 104 | – | – | 6 | – | – | – | –
22 | CNC(=O)[C@]12C[C@@H]1[C@@H](n1cnc3c(NCc4cc(Cl)ccc4OCC(N)=O)nc(Cl)nc31)[C@H](O)[C@@H]2O | – | 800 | – | – | – | – | – | –
23 | CNC(=O)[C@]12C[C@@H]1[C@@H](n1cnc3c(NCc4cc(OC)ccc4OC)nc(Cl)nc31)[C@H](O)[C@@H]2O | 107 | – | 0 | 52 | – | 1.4 | 1600 | –
24 | CNC(=O)[C@]12C[C@@H]1[C@@H](n1cnc3c(NCc4cccc(C#CCO)c4)nc(Cl)nc31)[C@H](O)[C@@H]2O | – | – | 28 | 56 | – | – | – | –
25 | CNC(=O)[C@]12C[C@@H]1[C@@H](n1cnc3c(NCc4cc(Cl)ccc4OCc4ccccc4)nc(Cl)nc31)[C@H](O)[C@@H]2O | 110 | 850 | 49 | – | 11 | 5.2 | 1200 | –

Continued, in another order:

Row | Activation [1] [%] | Ki (Adenosine receptor A2a [3]) [nM] | Activation [4] [%] | Displacement (Adenosine receptor A2a [5]) [%] | Ki (Adenosine receptor A3 [6]) [nM] | Structure (SMILES) | Ki (Adenosine receptor A3 [2]) [nM] | Ki (Adenosine receptor A1) [nM] | Inhibition (Adenosine receptor A1; cho) [%]
26 | 100 | 2300 | – | – | 290 | OC[C@H]1O[C@@H](n2cnc3c(NCc4cccnc4)ncnc32)[C@H](O)[C@@H]1O | 4.5 | 42 | –
27 | – | – | 16 | 17 | 6400 | CNc1ncnc2c1ncn2[C@@H]1O[C@H](CO)[C@@H](O)[C@H]1O | 9.3 | 6000 | –
28 | 13 | 860 | – | – | – | OC[C@@]12C[C@@H]1[C@@H](n1cnc3c(NCc4cccc(I)c4)ncnc31)[C@H](O)[C@@H]2O | 9.2 | 35 | –
29 | 100 | – | – | – | 38 | Cc1ccccc1CNc1ncnc2c1ncn2[C@@H]1O[C@H](CO)[C@@H](O)[C@H]1O | – | – | –
30 | 0 | – | 70 | – | 540 | OC[C@H]1O[C@@H](n2cnc3c(NCC(c4ccccc4)c4ccccc4)ncnc32)[C@H](O)[C@@H]1O | – | – | –
31 | 100 | – | – | – | – | CNC(=O)[C@@]12C[C@@H]1[C@@H](n1cnc3c(NCc4cccc(I)c4)ncnc31)[C@H](O)[C@@H]2O | – | – | –
32 | 46 | – | 58 | – | – | OC[C@H]1O[C@@H](n2cnc3c(NCc4cccc(I)c4)ncnc32)[C@H](O)[C@@H]1O | – | 7.4 | –
33 | 80 | – | – | – | 35 | OC[C@H]1O[C@@H](n2cnc3c(NCc4cccc(Cl)c4)ncnc32)[C@H](O)[C@@H]1O | 4.4 | – | –
34 | 101 | 2500 | 26 | – | 400 | OC[C@H]1O[C@@H](n2cnc3c(NC4CC4c4ccccc4)ncnc32)[C@H](O)[C@@H]1O (stereo not given in full) | – | – | –
35 | – | 400 | 57 | – | – | COc1ccc(Cl)cc1CNc1ncnc2c1ncn2[C@@H]1O[C@H](CO)[C@@H](O)[C@H]1O | – | – | –
36 | – | – | 0 | – | – | CNC(=O)[C@H]1O[C@@H](n2cnc3c(NCc4cccc(I)c4)nc(Cl)nc32)[C@H](O)[C@@H]1O | – | – | –
37 | 98 | – | 11 | 15 | > 10000 | CNc1nc(N)nc2c1ncn2[C@@H]1O[C@H](CO)[C@@H](O)[C@H]1O | – | – | –
38 | – | – | 0 | – | – | CNC(=O)[C@H]1O[C@@H](n2cnc3c(NCc4cccc(I)c4)ncnc32)[C@H](O)[C@@H]1O | – | – | –
39 | 0 | – | 16 | – | – | OC[C@H]1O[C@@H](n2cnc3c(NCc4cccc(I)c4)nc(Cl)nc32)[C@H](O)[C@@H]1O | – | 17 | –
